Measurements as given in PubChem BioAssay AID504769 (Southern Research Specialized Biocontainment Screening …, 2011).

Each molecule was assayed on Bladder 5637 cells viability, CellTiter-Glo, 72 h (assay: viability loss in 5637 carcinoma cells – cell-based, set 2, cytotoxicity control for bacterial capsule biogenesis inhibitors, dose response (AID 504769)).
Method in brief: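 Material: Bladder carcinoma 5637 cell line | Schedule: 72 h compound exposure | Technique: CellTiter-Glo luminescence | Benchmarks: Hyamine as cytotoxic control, untreated cells as reference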
Work on `O=C(Nc1nc2ccccc2s1)c1cccnc1` yielded a CC50 of 129 µM.
`O=C(Nc1nc2ccccc2s1)c1ccncc1` was tested, and the CC50 was 104 µM.
`O=C(Nc1nc2ccc(F)cc2s1)c1ccccn1` gave a CC50 of 3.32 µM.
`O=C(Nc1nc2c(F)cccc2s1)c1ccccn1` gave a CC50 of 2.56 µM.
Molecule `O=C(Nc1nc2c(F)cc(F)cc2s1)c1ccccc1` has a CC50 of 30.9 µM.
`O=C(Nc1nc2c(F)cc(F)cc2s1)c1ccncc1` showed a CC50 of 71.8 µM.
`Cc1cc(C)c2nc(NC(=O)c3ccccn3)sc2c1` gave a CC50 of 6.19 µM.
`O=C(Nc1nc2c(Cl)cc(Cl)cc2s1)c1ccccn1` was tested, and the CC50 was 3.55 µM.
